The results in this text go back to ChEMBL document CHEMBL5338787, “Discovery of Novel Bruton's Tyrosine Kinase PROTACs with Enhanced Selectivity and Cellular Efficacy” (J Med Chem, 2023).

Holding throughout (format): cell-based
The target of experiment [1] is DNA-binding protein Ikaros (Homo sapiens) (UniProt Q13422). Briefly: Degradation of IKZF1 in human TMD8 cells by measuring protein level at 111 nM for 6 hrs using label free proteomic analysis. The method, boiled down: (§1)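 TMD8 cells (2 × 10^6) given 111 nM or DMSO for 6 h in duplicate. Lysed in 5% SDS/50 mM TEAB pH 8.5. 200 μg protein reduced (10 mM DTT, 55 °C, 30 min), alkylated (50 mM iodoacetamide), S-Trap processed, then LC-MS/MS. Label-free matched-peptide quantitation against DMSO, human UniProt; Benjamini–Hochberg-corrected p-values.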

Experiment [2] addresses Tyrosine-protein kinase HCK (Homo sapiens) (UniProt P08631). Briefly: Degradation of HCK in human TMD8 cells by measuring protein level at 111 nM for 6 hrs using label free proteomic analysis. The method, boiled down: as §1
The target of experiment [3] is Tyrosine-protein kinase BTK (Homo sapiens, UniProt Q06187). Briefly: Degradation of BTK in human TMD8 cells by measuring protein level at 111 nM for 6 hrs using label free proteomic analysis. The method, boiled down:
as §1

The target of experiment [4] is T1, Protein cereblon/Tyrosine-protein kinase BTK (Homo sapiens, UniProt Q06187+Q96SW2). Briefly: PROTAC activity at BTK/CRBN protein protein interaction in human Ramos cell assessed as degradation of BTK incubated for 17 hrs measured by Western blot analysis relative to control. The essentials: (§2)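 Ramos or JeKo-1 cells (2 × 10^6 per well) were exposed for 17 h to 3000–0.15 nM PROTAC in 3-fold steps. Cells were lysed and analysed by western blot, with BTK normalised to β-actin. DC50 and Dmax come from the dose-response; DC50 is the mean ± SD of two independent experiments.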
Target sequence in this assay (Q06187 2-659 limits assumed): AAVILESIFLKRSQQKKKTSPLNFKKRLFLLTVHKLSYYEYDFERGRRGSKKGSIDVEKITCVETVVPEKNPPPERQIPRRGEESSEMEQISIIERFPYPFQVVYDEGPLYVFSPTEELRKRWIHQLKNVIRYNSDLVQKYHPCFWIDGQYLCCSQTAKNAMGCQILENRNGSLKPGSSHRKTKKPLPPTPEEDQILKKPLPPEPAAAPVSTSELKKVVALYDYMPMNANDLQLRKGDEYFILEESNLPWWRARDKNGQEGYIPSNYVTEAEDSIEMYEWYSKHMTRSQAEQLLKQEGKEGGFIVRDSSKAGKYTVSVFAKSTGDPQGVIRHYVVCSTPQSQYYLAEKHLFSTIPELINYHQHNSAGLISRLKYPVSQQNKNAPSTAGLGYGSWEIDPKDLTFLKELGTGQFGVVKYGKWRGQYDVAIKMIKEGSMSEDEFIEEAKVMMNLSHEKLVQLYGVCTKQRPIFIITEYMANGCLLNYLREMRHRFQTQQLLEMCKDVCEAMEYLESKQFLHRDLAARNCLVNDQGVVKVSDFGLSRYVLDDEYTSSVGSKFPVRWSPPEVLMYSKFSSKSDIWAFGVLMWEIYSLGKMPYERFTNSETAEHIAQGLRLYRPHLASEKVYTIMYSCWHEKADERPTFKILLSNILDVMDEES
Target sequence in this assay (Q96SW2 whole entry partner): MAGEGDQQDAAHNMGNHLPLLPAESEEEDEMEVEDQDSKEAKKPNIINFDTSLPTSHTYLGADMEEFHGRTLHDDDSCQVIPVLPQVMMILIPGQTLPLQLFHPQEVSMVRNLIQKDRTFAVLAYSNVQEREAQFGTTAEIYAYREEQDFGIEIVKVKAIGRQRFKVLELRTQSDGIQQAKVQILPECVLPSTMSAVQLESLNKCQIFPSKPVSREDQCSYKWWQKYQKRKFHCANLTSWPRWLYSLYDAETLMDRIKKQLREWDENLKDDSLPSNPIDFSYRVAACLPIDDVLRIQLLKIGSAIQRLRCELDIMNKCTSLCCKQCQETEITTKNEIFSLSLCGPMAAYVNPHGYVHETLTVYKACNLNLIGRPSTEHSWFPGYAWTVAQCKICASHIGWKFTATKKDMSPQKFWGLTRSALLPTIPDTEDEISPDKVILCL

Experiment [5] has as its target Zinc finger protein Aiolos (Homo sapiens) (UniProt Q9UKT9). Briefly: Degradation of IKZF3 in human TMD8 cells by measuring protein level at 111 nM for 6 hrs using label free proteomic analysis. The method, boiled down:
as §1

Experiment [6] concerns the target Tyrosine-protein kinase FRK (Homo sapiens) (UniProt P42685). Briefly: Degradation of FRK in human TMD8 cells by measuring protein level at 111 nM for 6 hrs using label free proteomic analysis. The essentials: as §1
Experiment [7] has as its target T1, Protein cereblon/Tyrosine-protein kinase BTK. Briefly: PROTAC activity at BTK/CRBN protein protein interaction in human JeKo-1 cell assessed as degradation of BTK incubated for 17 hrs measured by Western blot analysis relative to control. The essentials: as §2
(In general: Immunoblotting shows a protein as a band on a membrane.)
Target sequence in this assay (Q06187 2-659 limits assumed): as the sequence (Q06187 2-659 limits assumed) above
Target sequence in this assay (Q96SW2 whole entry partner): as the sequence (Q96SW2 whole entry partner) above

For experiment [8], the target named is Tyrosine-protein kinase SYK (Homo sapiens) (UniProt P43405). Briefly: Degradation of SYK in human TMD8 cells by measuring protein level at 111 nM for 6 hrs using label free proteomic analysis. The method, boiled down:
as §1

Experiment [9] has as its target Eukaryotic peptide chain release factor GTP-binding subunit ERF3A (Homo sapiens) (UniProt P15170). The experiment can be described thus: Degradation of […] in human TMD8 cells by measuring protein level at 111 nM for 6 hrs using label free proteomic analysis. The method, boiled down: as §1
Experiment [10] concerns the target Tyrosine-protein kinase Lyn (Homo sapiens) (UniProt P07948). Briefly: Degradation of LYN in human TMD8 cells by measuring protein level at 111 nM for 6 hrs using label free proteomic analysis. The method, boiled down:
as §1

Experiment [11] deals with Tyrosine-protein kinase Fes/Fps (Homo sapiens) (UniProt P07332). The experiment can be described thus: Degradation of Fes/Fps in human TMD8 cells by measuring protein level at 111 nM for 6 hrs using label free proteomic analysis. The method, boiled down: as §1
In experiment [12] the target is T1, Protein cereblon/Tyrosine-protein kinase BTK. The experiment can be described thus: PROTAC activity at BTK/CRBN protein protein interaction in human Ramos cell assessed as degradation of BTK incubated for 17 hrs measured by Western blot analysis. The method, boiled down:
as §2
Target sequence in this assay (Q06187 whole entry): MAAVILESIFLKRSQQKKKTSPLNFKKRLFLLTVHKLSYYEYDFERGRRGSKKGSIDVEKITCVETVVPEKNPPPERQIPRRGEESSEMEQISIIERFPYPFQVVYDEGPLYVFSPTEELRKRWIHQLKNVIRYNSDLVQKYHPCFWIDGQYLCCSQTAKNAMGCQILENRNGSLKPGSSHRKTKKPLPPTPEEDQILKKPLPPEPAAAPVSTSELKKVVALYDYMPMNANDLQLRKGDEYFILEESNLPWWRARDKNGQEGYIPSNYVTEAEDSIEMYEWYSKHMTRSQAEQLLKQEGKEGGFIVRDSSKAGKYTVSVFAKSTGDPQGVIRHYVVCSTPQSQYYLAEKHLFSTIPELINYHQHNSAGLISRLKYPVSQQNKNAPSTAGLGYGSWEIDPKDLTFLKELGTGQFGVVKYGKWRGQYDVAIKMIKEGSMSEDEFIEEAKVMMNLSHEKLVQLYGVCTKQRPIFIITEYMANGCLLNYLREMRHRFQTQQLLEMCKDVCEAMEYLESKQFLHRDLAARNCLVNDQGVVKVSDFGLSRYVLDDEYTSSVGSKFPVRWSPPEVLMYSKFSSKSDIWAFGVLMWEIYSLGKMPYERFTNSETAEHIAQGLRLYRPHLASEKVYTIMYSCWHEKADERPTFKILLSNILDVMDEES
Target sequence in this assay (Q96SW2 whole entry): as the sequence (Q96SW2 whole entry partner) above

Experiment [13] shares this target. The experiment can be described thus: PROTAC activity at BTK/CRBN protein protein interaction in human JeKo-1 cell assessed as degradation of BTK incubated for 17 hrs measured by Western blot analysis. The method, boiled down:
as §2
Target sequence in this assay (Q06187 whole entry): as the sequence (Q06187 whole entry) above
Target sequence in this assay (Q96SW2 whole entry): as the sequence (Q96SW2 whole entry partner) above

The target in experiment [14] is Non-receptor tyrosine-protein kinase TYK2 (Homo sapiens) (UniProt P29597). The experiment can be described thus: Degradation of TYK2 in human TMD8 cells by measuring protein level at 111 nM for 6 hrs using label free proteomic analysis. The essentials: as §1
Experiment [15] addresses T2, Tyrosine-protein kinase BAZ1B (Homo sapiens) (UniProt Q9UIG0).
T2 sequence (whole entry): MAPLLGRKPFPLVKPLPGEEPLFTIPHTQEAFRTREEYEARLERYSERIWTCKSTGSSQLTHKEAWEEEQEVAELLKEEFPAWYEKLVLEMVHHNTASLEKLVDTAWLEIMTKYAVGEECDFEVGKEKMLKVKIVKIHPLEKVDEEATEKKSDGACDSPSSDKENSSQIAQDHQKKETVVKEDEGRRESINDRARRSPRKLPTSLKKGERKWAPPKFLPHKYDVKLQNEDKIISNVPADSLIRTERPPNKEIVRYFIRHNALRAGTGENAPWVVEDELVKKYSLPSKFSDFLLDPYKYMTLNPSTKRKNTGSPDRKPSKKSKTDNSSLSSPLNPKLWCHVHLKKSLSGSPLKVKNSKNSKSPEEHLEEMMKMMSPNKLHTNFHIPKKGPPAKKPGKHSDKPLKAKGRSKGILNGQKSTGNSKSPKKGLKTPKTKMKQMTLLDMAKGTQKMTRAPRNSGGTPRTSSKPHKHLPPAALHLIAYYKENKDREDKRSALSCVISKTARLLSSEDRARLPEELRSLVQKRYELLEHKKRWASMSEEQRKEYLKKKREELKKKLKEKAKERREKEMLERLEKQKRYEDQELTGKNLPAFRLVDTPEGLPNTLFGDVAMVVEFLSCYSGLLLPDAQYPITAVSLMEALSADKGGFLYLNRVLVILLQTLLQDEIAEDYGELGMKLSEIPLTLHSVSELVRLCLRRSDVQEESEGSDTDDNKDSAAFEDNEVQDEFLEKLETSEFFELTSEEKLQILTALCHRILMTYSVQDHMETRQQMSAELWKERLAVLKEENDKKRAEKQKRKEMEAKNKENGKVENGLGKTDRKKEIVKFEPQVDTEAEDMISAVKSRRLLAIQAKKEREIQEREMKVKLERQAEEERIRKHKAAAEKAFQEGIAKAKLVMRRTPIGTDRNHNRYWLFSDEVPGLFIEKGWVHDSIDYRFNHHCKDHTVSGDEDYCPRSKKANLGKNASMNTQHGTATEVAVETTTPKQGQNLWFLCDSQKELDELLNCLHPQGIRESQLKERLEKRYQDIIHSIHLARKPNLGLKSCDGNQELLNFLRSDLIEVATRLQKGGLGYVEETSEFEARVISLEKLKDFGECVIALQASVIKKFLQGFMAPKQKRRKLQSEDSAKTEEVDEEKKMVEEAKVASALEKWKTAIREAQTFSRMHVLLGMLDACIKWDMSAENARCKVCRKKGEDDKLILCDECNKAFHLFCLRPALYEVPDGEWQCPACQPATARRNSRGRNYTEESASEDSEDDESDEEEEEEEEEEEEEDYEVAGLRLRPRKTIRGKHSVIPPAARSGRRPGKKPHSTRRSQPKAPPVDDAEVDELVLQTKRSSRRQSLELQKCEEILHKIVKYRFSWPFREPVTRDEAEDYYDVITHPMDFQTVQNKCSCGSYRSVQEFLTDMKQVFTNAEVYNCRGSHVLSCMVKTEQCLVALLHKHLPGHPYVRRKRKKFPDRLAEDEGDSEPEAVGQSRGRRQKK
Briefly: Degradation of BAZ1B in human TMD8 cells by measuring protein level at 111 nM for 6 hrs using label free proteomic analysis. The essentials:
as §1

The structures appear in SMILES notation. Calls of active or inactive are those of the source. The calls are words filed in the database; no cut-off is given here.

Chain of DNA-binding protein Ikaros (Homo sapiens) (Q13422 whole entry): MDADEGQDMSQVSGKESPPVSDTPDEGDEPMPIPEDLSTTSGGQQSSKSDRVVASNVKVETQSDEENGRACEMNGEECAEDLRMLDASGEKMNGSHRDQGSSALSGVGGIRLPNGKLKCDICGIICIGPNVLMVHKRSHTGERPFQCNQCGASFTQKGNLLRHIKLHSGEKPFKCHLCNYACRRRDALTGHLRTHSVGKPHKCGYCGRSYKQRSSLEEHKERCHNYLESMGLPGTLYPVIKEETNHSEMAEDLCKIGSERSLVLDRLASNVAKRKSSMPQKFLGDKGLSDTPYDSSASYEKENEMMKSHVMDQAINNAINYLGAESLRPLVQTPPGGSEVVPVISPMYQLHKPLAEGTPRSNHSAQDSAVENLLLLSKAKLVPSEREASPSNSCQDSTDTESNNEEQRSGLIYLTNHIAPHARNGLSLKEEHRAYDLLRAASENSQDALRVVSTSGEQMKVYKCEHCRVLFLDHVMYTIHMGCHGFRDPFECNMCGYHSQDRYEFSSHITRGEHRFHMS
Chain of Tyrosine-protein kinase Lyn (Homo sapiens) (P07948 2-512 limits assumed): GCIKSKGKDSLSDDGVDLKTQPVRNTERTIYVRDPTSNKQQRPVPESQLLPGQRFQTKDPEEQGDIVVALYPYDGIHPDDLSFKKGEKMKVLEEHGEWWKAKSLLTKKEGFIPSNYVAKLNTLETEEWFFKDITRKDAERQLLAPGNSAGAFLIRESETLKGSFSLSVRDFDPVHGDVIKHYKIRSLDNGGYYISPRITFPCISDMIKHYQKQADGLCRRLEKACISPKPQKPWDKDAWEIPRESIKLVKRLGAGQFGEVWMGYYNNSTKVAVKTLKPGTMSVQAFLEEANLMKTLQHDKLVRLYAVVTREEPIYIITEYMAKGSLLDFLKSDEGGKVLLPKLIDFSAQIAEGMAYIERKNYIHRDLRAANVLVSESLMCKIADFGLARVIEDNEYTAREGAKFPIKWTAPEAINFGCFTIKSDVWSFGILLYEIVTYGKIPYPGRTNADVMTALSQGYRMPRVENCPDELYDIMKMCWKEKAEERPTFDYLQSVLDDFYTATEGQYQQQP
Chain of Eukaryotic peptide chain release factor GTP-binding subunit ERF3A (Homo sapiens) (P15170 whole entry): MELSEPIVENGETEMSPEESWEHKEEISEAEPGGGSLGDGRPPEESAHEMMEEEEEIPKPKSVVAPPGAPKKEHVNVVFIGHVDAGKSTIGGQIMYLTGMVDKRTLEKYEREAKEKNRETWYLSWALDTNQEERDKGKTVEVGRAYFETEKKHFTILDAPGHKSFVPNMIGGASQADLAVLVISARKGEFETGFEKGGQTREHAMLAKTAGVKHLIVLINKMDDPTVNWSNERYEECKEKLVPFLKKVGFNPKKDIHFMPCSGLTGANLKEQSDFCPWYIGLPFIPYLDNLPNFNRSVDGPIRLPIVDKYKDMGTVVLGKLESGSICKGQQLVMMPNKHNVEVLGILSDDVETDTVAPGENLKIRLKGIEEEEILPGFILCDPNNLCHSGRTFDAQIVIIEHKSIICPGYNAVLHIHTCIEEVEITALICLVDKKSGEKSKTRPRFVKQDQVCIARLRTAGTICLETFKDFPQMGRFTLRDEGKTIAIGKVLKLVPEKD
Chain of Tyrosine-protein kinase HCK (Homo sapiens) (P08631 2-526 limits assumed): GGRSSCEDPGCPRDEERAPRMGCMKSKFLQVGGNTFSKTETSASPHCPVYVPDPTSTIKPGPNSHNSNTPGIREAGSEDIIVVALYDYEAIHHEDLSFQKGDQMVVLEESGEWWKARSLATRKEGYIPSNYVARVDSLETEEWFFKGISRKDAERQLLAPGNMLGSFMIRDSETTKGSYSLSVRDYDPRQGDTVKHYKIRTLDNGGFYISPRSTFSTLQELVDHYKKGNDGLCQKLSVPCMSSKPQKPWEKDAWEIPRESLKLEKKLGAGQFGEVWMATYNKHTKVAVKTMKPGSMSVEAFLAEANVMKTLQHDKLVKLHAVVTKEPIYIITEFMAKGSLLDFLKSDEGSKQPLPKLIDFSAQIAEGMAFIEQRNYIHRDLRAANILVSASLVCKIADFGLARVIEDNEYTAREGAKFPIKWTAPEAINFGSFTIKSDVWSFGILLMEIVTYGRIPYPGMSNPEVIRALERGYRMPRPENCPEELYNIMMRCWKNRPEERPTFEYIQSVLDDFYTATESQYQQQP
Chain of Tyrosine-protein kinase Fes/Fps (Homo sapiens) (P07332 whole entry): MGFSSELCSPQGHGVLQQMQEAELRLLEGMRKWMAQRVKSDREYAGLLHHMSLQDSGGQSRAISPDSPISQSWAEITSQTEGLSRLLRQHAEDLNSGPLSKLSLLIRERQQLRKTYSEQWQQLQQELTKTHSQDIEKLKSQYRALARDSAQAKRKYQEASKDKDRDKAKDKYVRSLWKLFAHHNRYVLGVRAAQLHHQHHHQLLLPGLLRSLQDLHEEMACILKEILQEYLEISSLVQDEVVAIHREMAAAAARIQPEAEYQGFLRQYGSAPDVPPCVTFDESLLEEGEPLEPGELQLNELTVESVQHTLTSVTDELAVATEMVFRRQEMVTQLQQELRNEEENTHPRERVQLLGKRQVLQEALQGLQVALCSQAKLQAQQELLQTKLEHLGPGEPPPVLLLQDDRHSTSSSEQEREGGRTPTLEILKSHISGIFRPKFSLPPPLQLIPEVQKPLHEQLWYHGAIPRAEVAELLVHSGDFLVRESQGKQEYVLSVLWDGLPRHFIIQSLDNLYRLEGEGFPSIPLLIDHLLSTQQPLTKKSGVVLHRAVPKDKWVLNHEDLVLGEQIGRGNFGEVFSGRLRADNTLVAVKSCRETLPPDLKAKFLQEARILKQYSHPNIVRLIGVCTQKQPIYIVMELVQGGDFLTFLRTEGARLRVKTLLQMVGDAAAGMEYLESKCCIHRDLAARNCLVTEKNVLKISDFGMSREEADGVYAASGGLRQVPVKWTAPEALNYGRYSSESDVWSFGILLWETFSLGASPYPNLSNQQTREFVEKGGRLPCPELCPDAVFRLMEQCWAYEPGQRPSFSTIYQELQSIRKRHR
Chain of Tyrosine-protein kinase BTK (Q06187 whole entry): as the sequence (Q06187 whole entry) above

Turning to `C[C@H]1CN(C(=O)COc2cccc3c2C(=O)N(C2CCC(=O)NC2=O)C3=O)CCN1c1ccc(Nc2cc(-c3ccnc(N4CCn5c(cc6c5CC(C)(C)C6)C4=O)c3CO)cn(C)c2=O)nc1` (stereo not given in full), the result in [1], in experiment [2], in experiment [5], in experiment [6], in [8] and in [9] was inactive. In addition, the result in experiment [10], in [11], in experiment [14] and in [15] was inactive. Moreover, in experiment [3], the outcome was Active. Moreover, the Emax in [4] stood at 96.2%; in experiment [7], 97%. In addition, the figures for the DC50 in experiment [12] and in experiment [13] were 1.7 nM and 3.1 nM, respectively.
As for `C[C@H]1CN(C(=O)CNc2cccc3c2C(=O)N(C2CCC(=O)NC2=O)C3=O)CCN1c1ccc(Nc2cc(-c3ccnc(N4CCn5c(cc6c5CC(C)(C)C6)C4=O)c3CO)cn(C)c2=O)nc1` (stereo not given in full), the outcome in experiment [1], in experiment [3] and in experiment [5] was Active. Besides, the outcome in [2], in experiment [6], in experiment [8], in [9], in [10] and in experiment [11] was inactive. Further, the outcome in experiment [14] and in experiment [15] was inactive. The Emax is 97.1% in experiment [4] and 95.7% in experiment [7]. In addition, the DC50 in [12] amounted to 0.5 nM; in experiment [13], 0.6 nM.

What is called Emax is the greatest response seen or fitted, relative to the assay's reference. The term DC50 denotes the concentration giving 50% degradation.
